Screens deposited in PubChem by several laboratories.
MsrA inhibitor: bovine MsrA enzyme inhibitors, primary screen, biochemical, absorbance, HTS; Methionine sulfoxide reductase A (Bos taurus); purified bovine MsrA, absorbance read-out; inhibition, % at 15.5 µM; 360,000 compounds, 0.75% hits; in the data active = inhibition above about 4.5%
GalR3 antagonist: GalR3 antagonists in HEK293 cells, primary screen, cell-based, fluorescence readout; inhibition, % at 3 µM; Galanin receptor type 3 (Homo sapiens), O60755; 360,000 compounds, 0.44% hits; HEK293 GalR3-CNG cAMP membrane potential fluorescence; galR3 body fused to GalR1 C-terminus;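 active = inhibition above the screen-wide average plus 3 SD, cut at about 13% in these data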;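 also: forskolin and galanin both at EC90 stimulate the cells; cAMP rise reported by CNG channel membrane potential dye signal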
MsrA act: bovine MsrA enzyme activators, primary screen, biochemical, absorbance, HTS. Methionine sulfoxide reductase A (Bos taurus). purified bovine MsrA, absorbance read-out. activation, % at 10.6 µM. 360,000 compounds, 0.3% hits; in the data active = activation above about 7.5%
NadD block: inhibitors of S. aureus NadD, primary screen, biochemical, colorimetric, uHTS; inhibition, % at 20 µM; purified NadD enzyme, colorimetric absorbance read-out; 360,000 compounds, 0.78% hits; in the data active = inhibition above about 26%
NR2E3 ag-1: NR2E3 agonists in two-hybrid cells, primary screen, cell-based, luminescence, CHO-S, Gal4-NCOR/VP16-NR2E3; Photoreceptor-specific nuclear receptor (Homo sapiens), Q9Y5X4; luciferase; inhibition of corepressor binding, % at 3.98 µM; 360,000 compounds, 0.35% hits;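 active = inhibition above the mean of all tested compounds plus 3 SD, cut at about 70% in these data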;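 also: higher means lower luciferase signal from less NR2E3 corepressor binding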
Target sequence (Q9Y5X4 whole entry, looked up, the tested form may be a part): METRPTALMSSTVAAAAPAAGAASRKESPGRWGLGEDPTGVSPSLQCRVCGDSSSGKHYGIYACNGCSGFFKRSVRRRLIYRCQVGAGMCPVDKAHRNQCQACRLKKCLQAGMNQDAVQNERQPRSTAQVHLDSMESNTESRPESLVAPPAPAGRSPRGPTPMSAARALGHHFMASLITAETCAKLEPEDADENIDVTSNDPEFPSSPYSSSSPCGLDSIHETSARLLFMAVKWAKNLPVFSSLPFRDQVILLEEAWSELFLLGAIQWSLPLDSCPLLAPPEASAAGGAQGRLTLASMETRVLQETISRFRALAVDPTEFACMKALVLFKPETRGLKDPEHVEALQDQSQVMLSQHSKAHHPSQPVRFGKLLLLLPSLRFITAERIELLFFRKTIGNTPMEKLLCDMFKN
NR2E3 ag-2: inhibitors of NR2E3-RetCOR corepressor binding, primary screen, NR2E3 agonist project, biochemical, TR-FRET, GST-NR2E3, biotin-RetCOR; Photoreceptor-specific nuclear receptor (Homo sapiens), Q9Y5X4; 1536-well; inhibition of corepressor binding, % at 4.78 µM; 320,000 compounds, 0.12% hits;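 active = percent inhibition above the cutoff of mean plus 3 SD of all tested compounds, set per screening campaign, cut at about 20% in these data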
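System: GST-tagged NR2E3 plus biotinylated RetCOR corepressor; Buffer or medium: pH 7.5 Tris-based buffer; Probe or stimulus: RetCOR corepressor, biotinylated, 7 nM; Doses: compound at 4.8 µM, single dose; Schedule: 5 h incubation at 4 °C; Technique: time-resolved FRET; Evaluation: percent inhibition of TR-FRET ratio; Replication: one well per compound, singlicate testing.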
NadD inh conf: inhibitors of S. aureus NadD, confirmation, biochemical, colorimetric, single concentration; shares compounds with NadD block; purified S. aureus NadD, colorimetric enzyme assay; inhibition, % at 20 µM; 2,000 compounds, 13% hits; AID 624309, 2012; in the data active = inhibition mostly above about 42%, no sharp cut-off; inactive = mostly below about 42%
Each line names hits and unclear results; the compound was inactive in the other large screens (follow-up assays come after a bar, where shown). Compounds with a hit are over-represented: about 2.5% of the library has one in this group of screens.

CCc1ccc(NC(=O)C(C)OC(=O)c2cc(=O)[nH]c3ccc(S(=O)(=O)Nc4ccc(F)cc4)cc23)cc1 (stereo not given)	NadD block 34 | NadD inh conf inactive
COc1ccc(-c2cc(C(=O)Nc3sc4c(c3C#N)CCCC4)c3ccccc3n2)cc1	NadD block 36.1 | NadD inh conf inactive
COc1ccc(N2CCN(Cc3nc4ccccc4n3C)CC2)cc1	none
Cc1ccc(SCc2[nH]nc3c2C(c2cccnc2)C(C#N)=C(N)O3)cc1 (stereo not given)	none
Cc1ccc(N2CC(C(=O)Nc3ccc(S(=O)(=O)N4CCCC4)cc3)CC2=O)cc1 (stereo not given)	none
CC[N+](CC)(CC)CCCCOc1ccc2c(c1)C(=O)c1cc(OCCCC[N+](CC)(CC)CC)ccc1-2	NadD block 31.5 | NadD inh conf inactive
Cc1cc2nc(-c3cccc(Br)c3)c(Cc3cccc(Cl)c3)n2c(C)c1Br	NadD block 35.1 (no result: NR2E3 ag-2) | NadD inh conf inactive
Cc1[nH]c2ccccc2c1/C=C/c1nc2ccccc2c(=O)n1-c1ccc([N+](=O)[O-])cc1	NadD block 33.6 | NadD inh conf inactive
COc1ccc(C(=S)N2CCN(C)CC2)cc1	none
CCOc1ccc(NC(=O)CN(C)C(=O)Cn2c(=O)oc3ccccc32)cc1OCC	none
COc1ccccc1-c1cc(C(=O)N/N=C/c2ccc(C)s2)c2ccccc2n1	NadD block 32 | NadD inh conf inactive
CC(C)C[C@@H](CN1CCC[C@H]1CN1C(=O)C(=O)NC[C@@H]1Cc1ccccc1)N1C[C@H](Cc2ccccc2)N(CC2CCCCCC2)C(=O)C1=O	NadD block 40 (no result: NR2E3 ag-2) | NadD inh conf inactive
O=C(Nc1ccc(N2CCCC2)cc1)c1ccc(Br)cc1	NadD block 29 | NadD inh conf inactive
Cc1cc(C)n2nc(-c3ccsc3-n3c(C)ccc3C)cc2n1	NadD block 39 | NadD inh conf inactive
O=C(NCC(c1cccnc1)N1CCOCC1)C1CCCCC1 (stereo not given)	none
CC1CCCCN1S(=O)(=O)c1ccc(C(=O)Nc2nnc(-c3ccccc3Cl)o2)cc1 (stereo not given)	none
Cc1ccc(S(=O)(=O)N2CCC[C@H]2C(=O)OCC(=O)N2CCc3ccccc32)cc1	none (no result: NR2E3 ag-2)
Cc1ccc(-c2cc(-c3ccc(Cl)cc3)c(C#N)c(N)n2)o1	NadD block 59 | NadD inh conf 71
CC(C)Cc1nnc(NC(=O)CCC(=O)N2CCN(Cc3ccccc3)CC2)s1	none
O=C1c2cccc3c([N+](=O)[O-])c(O)cc(c23)C(=O)N1Nc1ccccc1	none
CCOC(=O)COc1ccc(S(=O)(=O)N2CCN(c3ccc(OC)cc3)CC2)cc1	none
CC(=O)CCc1c(C)c2cccc(C)c2[nH]c1=O	none
Cc1ccc(C)c(S(=O)(=O)N2CCN(C(=O)/C=C/c3ccco3)CC2)c1	NadD block 35 | NadD inh conf inactive
Brc1ccc(-c2ccc(/C=N/Nc3nncc(-c4ccccc4)n3)o2)cc1	NadD block 29 | NadD inh conf inactive
c1ccc(C2=Nn3c(nnc3-c3cc(-c4ccccc4)n[nH]3)SC2)cc1	none
Cc1ccc(NC(=O)CN(C)C(=O)c2cc(-c3ccco3)nc3ccccc23)cc1	NadD block 34 | NadD inh conf inactive
CCn1c(-c2ccccn2)nc2cc(S(=O)(=O)N(C)C)ccc21	none
O=C(Nc1ccccc1)C(c1ccccc1)c1ccccc1	none
CC(=O)Nc1ccc(S(=O)(=O)NCCC(=O)OCC(=O)NC(C)c2ccc(Cl)cc2)cc1 (stereo not given)	none (no result: NR2E3 ag-2)
CC(C)C[C@@H](CN1CCC[C@H]1CN1C(=O)C(=O)NC[C@@H]1Cc1ccc(O)cc1)N1C[C@H](Cc2ccccc2)N(CC2CCCCCC2)C(=O)C1=O	NadD block 38 (no result: NR2E3 ag-2) | NadD inh conf inactive
CCCN(C(=O)c1ccc(S(=O)(=O)N2CCCC2)cc1)C1CCS(=O)(=O)C1 (stereo not given)	none
Cc1cc(-c2cc(-c3ccc(Cl)cc3)nc(N)c2C#N)co1	NadD block 84 | NadD inh conf inactive
CCOc1ccc(N2C(=O)C3Sc4[nH]c(=O)sc4C(/C=C/c4ccccc4)C3C2=O)cc1 (stereo not given)	NadD block 32 | NadD inh conf inactive
CSc1ncc(CN2CCCC(C(=O)Nc3ccc(-c4ccco4)cc3)C2)cn1 (stereo not given)	NadD block 47 | NadD inh conf inactive
Cc1cccc(Nc2nc(C)cc(C)c2C#N)c1	none
N#Cc1c(NC(=O)c2ccccc2)sc2c1CCCCC2	none
Nc1[nH]c(C(=O)c2ccc(Br)cc2)c(-c2ccc(Br)cc2)c1C(=O)NCCc1c[nH]c2ccccc12	NadD block 50 (no result: NR2E3 ag-2) | NadD inh conf inactive
COc1ccc(OC)c(-c2cc(C(=O)Nc3sc4c(c3C#N)CCC(C)C4)c3ccccc3n2)c1 (stereo not given)	none
Cc1ccc(-c2cc(-c3ccc(F)cc3)c(C#N)c(N)n2)o1	NadD block 65 | NadD inh conf inactive
COc1ccc(-c2cc(C#N)nc(N3CCNCC3)n2)cc1	NadD block 45 | NadD inh conf inactive
COc1cccc(OCc2cc(/C=N/Nc3ccc(C(=O)O)cc3)ccc2OC)c1	NadD block 46 | NadD inh conf 53
NCCc1nnc(SCc2ccc(F)cc2)o1	none
O=C(c1ccc2snnc2c1)N1CCCCC1	NadD block 51.7 | NadD inh conf inactive
CCN(CC)C(=O)Oc1cc2c(-c3cc4cccc(OC)c4o3)cc(=O)oc2cc1C	none
Cc1nc2ccccc2n1C(=O)N(C)C	none
CCCCC(CC)C(=O)Nc1cc(C(=O)NCc2ccc(C)cc2)ccc1N1CCC2(CC1)CC(c1cccc(Br)c1)=NO2 (stereo not given)	none
Cc1ccnc2c1ccc1ccccc12	none
CC(C)c1ccc(/C=N/NC(=O)c2nnn(-c3nonc3N)c2CSC2=NCCS2)cc1	NadD block 31.8 | NadD inh conf inactive
